Assay results taken from ChEMBL document CHEMBL1909586 (Eur J Med Chem, 2011).

Tests used:
[1] = biological target: T1, Acetylcholinesterase (Homo sapiens, UniProt P22303); assay: Inhibition of human […] recombinant AChE after 20 mins using acetylthiocholine iodide as a substrate by Ellman's assay
[2] = biological target: Cholinesterase (Homo sapiens, UniProt P06276); assay: Inhibition of human serum recombinant BChE after 20 mins using butyrylthiocholine iodide as a substrate by Ellman's assay
[3] = tested on: SH-SY5Y; assay: Antioxidant activity in human SH-SY5Y cells assessed as inhibition of tert-butyl hydroperoxide-induced intracellular ROS production at 1 uM after 24 hrs using DCFH-DA by fluorescence assay (reference value: 82.4 +/- 6.6 %); assay type: functional; design: scale not given: the % may be the effect or the level left
[4] = tested on: SH-SY5Y; assay: Cytotoxicity against human SH-SY5Y cells assessed as reduction in cell viability at 50 uM after 24 hrs by MTT assay; assay type: cell-based
Summary of the method: (§1)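 Cells were SH-SY5Y, grown in DMEM with 10% fetal calf serum and 2 mM glutamine, seeded at 2 × 10^5 cells/well and allowed 24 h at 37 °C/5% CO2. Compound-containing media (0.1–50 µM) were applied for 24 h. After a PBS wash, cells took up MTT (5 mg/mL in PBS) for 4 h. Formazan was dissolved in isopropanol and read at 405 nm. Viability is given as % of control cells.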

[5] = tested on: SH-SY5Y; assay: Antioxidant activity in human SH-SY5Y cells assessed as inhibition of tert-butyl hydroperoxide-induced intracellular ROS production at 10 uM after 24 hrs using DCFH-DA by fluorescence assay (reference value: 82.4 +/- 6.6 %); assay type: functional; design: scale not given: the % may be the effect or the level left
[6] = tested on: SH-SY5Y; assay: Antioxidant activity in human SH-SY5Y cells assessed as inhibition of tert-butyl hydroperoxide-induced intracellular ROS production at 5 uM after 24 hrs using DCFH-DA by fluorescence assay (reference value: 82.4 +/- 6.6 %); assay type: functional; design: scale not given: the % may be the effect or the level left
[7] = tested on: SH-SY5Y; assay: Antioxidant activity in human SH-SY5Y cells assessed as inhibition of tert-butyl hydroperoxide-induced intracellular ROS production at 50 uM after 24 hrs using DCFH-DA by fluorescence assay (reference value: 82.4 +/- 6.6 %); assay type: functional; design: scale not given: the % may be the effect or the level left
[8] = tested on: SH-SY5Y; assay: Cytotoxicity against human SH-SY5Y cells at 0.1 to 50 uM after 24 hrs by MTT assay; assay type: cell-based; summary of the method: as §1
[9] = biological target: T1, Acetylcholinesterase; assay: Inhibition of human AChE-induced amyloid beta (1 to 40) aggregation at 100 uM after 24 hrs by thioflavin T based fluorometric assay

Sequence of Cholinesterase (P06276 whole entry): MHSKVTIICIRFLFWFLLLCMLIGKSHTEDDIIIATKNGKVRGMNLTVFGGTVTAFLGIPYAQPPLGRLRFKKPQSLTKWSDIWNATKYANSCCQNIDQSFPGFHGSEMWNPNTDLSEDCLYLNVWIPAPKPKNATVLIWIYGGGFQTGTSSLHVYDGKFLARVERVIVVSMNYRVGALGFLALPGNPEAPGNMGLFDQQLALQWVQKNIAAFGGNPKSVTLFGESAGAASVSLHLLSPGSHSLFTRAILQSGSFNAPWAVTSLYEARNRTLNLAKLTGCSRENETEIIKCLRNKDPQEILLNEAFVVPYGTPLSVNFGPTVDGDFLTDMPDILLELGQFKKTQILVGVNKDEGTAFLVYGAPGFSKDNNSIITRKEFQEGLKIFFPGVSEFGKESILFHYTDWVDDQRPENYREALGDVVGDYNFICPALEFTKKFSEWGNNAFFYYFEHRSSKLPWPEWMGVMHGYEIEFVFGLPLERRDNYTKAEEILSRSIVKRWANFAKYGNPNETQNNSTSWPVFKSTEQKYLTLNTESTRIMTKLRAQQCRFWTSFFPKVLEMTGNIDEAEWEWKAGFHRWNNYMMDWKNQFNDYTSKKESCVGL
T1 sequence (P22303 whole entry): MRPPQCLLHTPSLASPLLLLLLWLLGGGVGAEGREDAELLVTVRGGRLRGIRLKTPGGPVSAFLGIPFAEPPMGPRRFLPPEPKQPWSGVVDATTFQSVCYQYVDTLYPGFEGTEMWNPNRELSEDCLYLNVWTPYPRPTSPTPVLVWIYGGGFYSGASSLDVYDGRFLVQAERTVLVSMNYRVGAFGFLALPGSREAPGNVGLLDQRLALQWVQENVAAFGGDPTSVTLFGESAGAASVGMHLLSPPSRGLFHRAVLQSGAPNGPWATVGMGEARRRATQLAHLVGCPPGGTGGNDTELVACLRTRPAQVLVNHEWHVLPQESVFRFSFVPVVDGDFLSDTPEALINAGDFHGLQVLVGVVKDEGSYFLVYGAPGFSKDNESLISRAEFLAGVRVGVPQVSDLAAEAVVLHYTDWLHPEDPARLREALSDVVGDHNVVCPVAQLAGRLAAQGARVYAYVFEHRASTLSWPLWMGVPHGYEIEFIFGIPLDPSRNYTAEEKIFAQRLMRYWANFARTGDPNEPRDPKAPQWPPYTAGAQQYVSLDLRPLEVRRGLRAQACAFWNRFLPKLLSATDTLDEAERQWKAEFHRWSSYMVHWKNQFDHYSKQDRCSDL

Compound	IC50 [1]	IC50 [2]	Activity [3]	Activity [4]	Activity [5]	Activity [6]	Activity [7]	Activity [8]	inhibition [9]
O=C(CCCC[C@H]1CCSS1)NCCCNc1c2c(nc3cc(Cl)ccc13)CCCC2	0.000471 µM	0.0121 µM	–	–	–	–	–	–	–
O=C(CCCC[C@@H]1CCSS1)NCCCNc1c2c(nc3cc(Cl)ccc13)CCCC2	–	0.0126 µM	–	–	–	–	–	–	–
O=C(CCCCc1cccs1)NCCCNc1c2c(nc3cc(Cl)ccc13)CCCC2	–	–	81%	80%	80.2%	79.8%	–	–	–
COc1cccc(C(C)N(C)CCCNC(=O)CCCCC2CCSS2)c1 (mixture of isomers)	–	–	82.5%	–	68.8%	80%	46.4%	Non-toxic	–
CC(c1cccc(OCCCNC(=O)CCCCC2CCSS2)c1)N(C)C (mixture of isomers)	–	–	80.3%	–	48%	76.8%	34.4%	Non-toxic	–
COc1cc2nc(Cl)nc(NCCCNC(=O)CCCCC3CCSS3)c2cc1OC (racemic)	–	205 µM	82%	30%	63.4%	73.5%	–	–	–
CCN(CCCCCCNC(=O)CCCCC1CCSS1)Cc1ccccc1OC (racemic)	–	–	80.8%	–	69.6%	75.8%	37.6%	Non-toxic	16.8%
O=C(CCCCC1CCSS1)NCCCNc1c2c(nc3cc(Cl)ccc13)CCCC2 (racemic) [LIPOCRINE]	–	–	83.2%	–	50%	65%	31%	–	61.8%
